From PubChem
Platelet DG rel – inhibitors of platelet dense granule secretion, primary screen, cell-based, MLPCN, human platelets; human platelet-rich plasma, SFLLRN dense granule ATP release, luminescence; AID 1663, 2009; inhibition, %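 (compounds screened at 7.5 µM in platelet-rich plasma)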; hit rate 0.22% among 300,000;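 active means mean replicate score, as percent of positive control, at or above 50; inconclusive means mean below 50 but at least one replicate at or above 50; inactive means mean and every replicate below 50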
Runt-CBFb FRET – inhibitors of RUNX1 Runt–CBFb binding, primary screen, biochemical, FRET, Cerulean-Runt, Venus-CBFb, uHTS | Runt-related transcription factor 1 (Homo sapiens) + Core-binding factor subunit beta … | Cerulean-Runt/Venus-CBFb FRET ratio 530/480, 1 h | inhibition, % at 20 µM | hit rate 0.46% among 220,000;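 active means inhibition over about 50% at 20 µM in the single-dose screen, limit read from the data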
Target sequence (Q01196 whole entry, looked up): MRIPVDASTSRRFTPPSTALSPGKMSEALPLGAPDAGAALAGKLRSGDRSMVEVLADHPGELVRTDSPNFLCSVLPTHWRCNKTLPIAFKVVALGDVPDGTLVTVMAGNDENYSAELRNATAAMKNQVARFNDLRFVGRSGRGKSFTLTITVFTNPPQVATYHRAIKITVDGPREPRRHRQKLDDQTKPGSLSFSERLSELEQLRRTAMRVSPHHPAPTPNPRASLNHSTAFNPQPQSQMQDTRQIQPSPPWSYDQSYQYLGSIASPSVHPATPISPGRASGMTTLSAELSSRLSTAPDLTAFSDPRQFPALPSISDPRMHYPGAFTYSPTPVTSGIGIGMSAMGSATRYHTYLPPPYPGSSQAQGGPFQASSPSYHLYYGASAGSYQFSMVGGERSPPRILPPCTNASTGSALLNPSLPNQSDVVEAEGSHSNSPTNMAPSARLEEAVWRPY
Target sequence (Q13951 whole entry, looked up): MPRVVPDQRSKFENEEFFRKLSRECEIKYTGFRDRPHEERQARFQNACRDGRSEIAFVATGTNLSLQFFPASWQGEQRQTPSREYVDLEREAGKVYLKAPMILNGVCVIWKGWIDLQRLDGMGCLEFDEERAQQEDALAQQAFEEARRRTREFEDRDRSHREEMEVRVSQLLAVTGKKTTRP
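Measured by: fluorescence energy transfer, 422 nm excitation, 530/480 nm emission; Assay system: Cerulean-Runt domain; Medium: Tris pH 7.5 buffer with BSA; Measure: loss of energy transfer signal; Controls: 5 µM unlabeled CBFb as full-inhibition high control; Incubation: protein complex preformed 1 h, compound exposure 1 h, room temperature, dark.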
RanGTP-Imp inh – inhibitors of RanGTP-importin-beta interaction, primary screen, biochemical, FRET, CFP-Ran, YFP-importin-beta, homogeneous; cell-free CFP-Ran/YFP-importin-beta FRET ratio; inhibition, % (test concentration not listed); Ran GTPase (GTP-bound) - importin-beta complex; hit rate 1.1% among 300,000;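 active means more than half of the replicate wells show a fall in the fluorescence ratio signal beyond about 16%, limit read from the data, passing the limit was not always enough; inconclusive means exactly half of the replicate wells pass the set limit; inactive means fewer than half of replicates pass the limit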
Rce1 inh – yeast Rce1p protease inhibitors, primary screen, biochemical, fluorescence, cell-free homogeneous. hit rate 0.27% among 290,000. yeast membranes, quenched prenylated peptide cleavage fluorescence. CAAX prenyl protease 2 (Saccharomyces cerevisiae (strain ATCC 204508 / S288c)), Q03530. calls only. AID 2563, 2010;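 active means fall in fluorescence gain of 50% or more versus controls, with final raw signal at or below 3038400; inconclusive means same 50% fall but final raw signal above 3038400; inactive means fall in fluorescence gain under 50%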
Runt-SMMHC FRET – inhibitors of RUNX1 Runt–CBFb-SMMHC binding, primary screen, biochemical, FRET, Cerulean-Runt, Venus-CBFb-SMMHC, uHTS; hit rate 0.74% among 220,000; Cerulean-Runt/Venus-CBFb-SMMHC FRET ratio 530/480, 1 h; inhibition, % at 20 µM; Runt-related transcription factor 1 (Homo sapiens) + Core-binding factor subunit beta …;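 active means mean inhibition across duplicate retests at 20 µM reaching about 50%, limit read from the data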;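 further: inhibitors lower the FRET ratio by blocking Runt binding to CBFb-SMMHC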
Each line names hits and unclear results; the compound was inactive in the other large screens. Only some compounds are listed: those with a hit (about 1.8% of all), similar ones and a draw of the others.

COc1ccc(CCc2nnc(CCC(=O)N(C)Cc3ccnc4ccccc34)o2)cc1	none (no result: RanGTP-Imp inh, Rce1 inh)
COc1cccc(CNC(=O)C2=Cc3cccc(OC)c3OC2)c1	none
O=C(COc1ccc(Br)cc1)N1CCC(c2ccccc2)C1 (stereo not given)	none
Cc1ccc(CNC(=O)c2ccc(N3CCC4(CC3)CC(c3ccccc3)=NO4)c(NC(=O)c3ccc(Br)cc3)c2)cc1	none (no result: Runt-CBFb FRET, Runt-SMMHC FRET)
Cc1ccc(CNC(=O)c2cc3c(=O)n4ccccc4nc3n(Cc3ccco3)c2=N)cc1	Runt-CBFb FRET 88, RanGTP-Imp inh 78
O=C(O)c1ccc(N/N=C/c2ccc3nccnc3c2)cc1	Platelet DG rel 55.7
CCOC(=O)C[C@H]1c2ccccc2S(=O)(=O)N1Cc1cccc(C(F)(F)F)c1	none (no result: Runt-CBFb FRET, Runt-SMMHC FRET)
O=c1cc(-c2ccccc2)[nH]n1-c1nc2ccccc2[nH]1	RanGTP-Imp inh 26
CC1(c2ccccc2)NC(=O)N(CC(=O)Nc2ccccc2N2CCCC2)C1=O (stereo not given)	none (no result: Runt-CBFb FRET, Runt-SMMHC FRET)
CN1/C(=C\C=C(/C#N)C(=O)Nc2ccc(Cl)cc2)C(C)(C)c2ccccc21	RanGTP-Imp inh 28
Cc1sc2ncn(CC(=O)NCCCC(=O)N3CCN(c4ccccc4)CC3)c(=O)c2c1C	Runt-CBFb FRET 54.8 (no result: Rce1 inh)
O=c1[nH]c2ccccc2nc1/C=C/c1ccc(O)cc1	RanGTP-Imp inh inconclusive
OCc1nc2ccccc2n1/N=C/c1cccs1	none
Cc1sc2ncnc(NCCCN3CCCC3=O)c2c1C	RanGTP-Imp inh inconclusive
COc1cccc(NC(=O)Nc2c(C)n(C)n(-c3ccccc3)c2=O)c1	RanGTP-Imp inh 115 (no result: Rce1 inh)
Cc1cccn2c(=O)c3cc(C(=O)NC(C)c4ccccc4)c(=N)n(CCCn4ccnc4)c3nc12 (stereo not given)	RanGTP-Imp inh active, Runt-SMMHC FRET 88 (no result: Rce1 inh)
CCNS(=O)(=O)c1ccc(CCC(=O)NCc2ccncc2)cc1	none (no result: Runt-CBFb FRET, Runt-SMMHC FRET)
COc1ccc(OCCCC(=O)OC(C)C(=O)Nc2ccc(NC(C)=O)cc2)cc1 (stereo not given)	Platelet DG rel 57 (no result: Runt-CBFb FRET, Runt-SMMHC FRET)
N#Cc1c(C(F)(F)F)cc(-c2ccc(F)cc2)nc1SCC(=O)O	none
CCc1ccc(-c2csc3[n+]2CCN3C(C)=O)cc1	none
CCCCn1c(=NC(=O)c2cccnc2)c(C#N)cc2c(=O)n3cccc(C)c3nc21	Runt-CBFb FRET 124, RanGTP-Imp inh 107, Runt-SMMHC FRET 58
COc1ccc(/C=C2\CCc3c2nc2ccccc2c3C(=O)O)cc1OC	Platelet DG rel inconclusive
CCOC(=O)C1CCCN(C(=O)c2ccc3c(=O)n(Cc4ccccc4OC)c(=S)[nH]c3c2)C1 (stereo not given)	none (no result: Runt-CBFb FRET, Runt-SMMHC FRET)
CCC(=O)Oc1ccc2c(C)c(Cl)c(=O)oc2c1	Runt-CBFb FRET 83, RanGTP-Imp inh 25, Runt-SMMHC FRET 127
Cc1cc(-n2c(=O)c(C#N)cc3c(=O)n4cccc(C)c4nc32)no1	RanGTP-Imp inh 184, Runt-SMMHC FRET 60
CN(CC(=O)Nc1ccc(N2CCOCC2)cc1)C(=O)C12CC3CC(CC(C3)C1)C2	none (no result: Runt-CBFb FRET, Runt-SMMHC FRET)
CCCOc1ccc(NC(=O)CC2C(=O)N(c3ccc(OCC)cc3)C(=S)N2C2CC2)cc1 (stereo not given)	none (no result: Runt-CBFb FRET, Runt-SMMHC FRET)
O=C(N/N=C/c1c(O)n(-c2ccc(Cl)cn2)c(=O)c2ccccc12)c1ccncc1	Runt-SMMHC FRET 86
CCc1ccccc1NNC(=O)c1snnc1C	none
CC(Sc1ccccc1)C(=O)NNC(=O)c1csc(N2CCOCC2)n1 (stereo not given)	none (no result: Runt-CBFb FRET, Runt-SMMHC FRET)
COC(CNC(=O)c1ccc2nc(-c3cccs3)c(-c3cccs3)nc2c1)OC	RanGTP-Imp inh 43
C=CCn1c(=N)c(C(=O)OC)cc2c(=O)n3cccc(C)c3nc21	Runt-CBFb FRET 52.1, Runt-SMMHC FRET 58.1 (no result: Platelet DG rel, RanGTP-Imp inh, Rce1 inh)
CCN(CC(=O)NCc1ccc(F)cc1)C(=O)/C=C/c1cc(OC)ccc1OC	none (no result: Runt-CBFb FRET, Runt-SMMHC FRET)
Cc1cc(=O)n2ccccc2c1C#N	Rce1 inh active
COc1ccc(NC(=O)CN(CC(=O)Nc2ccc(OC)cc2)C(C)(C)CO)cc1	none (no result: Runt-CBFb FRET, Runt-SMMHC FRET)
CC(C)[C@H](NC(=O)OCc1ccccc1)C(=O)OCc1cc(=O)oc2cc(O)ccc12	none (no result: Runt-CBFb FRET, Runt-SMMHC FRET)
Cc1ccc2[nH]c(C(=O)N/N=C/c3ccccc3C(=O)O)c(-c3ccccc3)c2c1	none (no result: Runt-CBFb FRET, Runt-SMMHC FRET)
Cc1ccc(C(=O)Nc2cc3ccccc3oc2=O)cc1	Platelet DG rel 50 (no result: Rce1 inh)
CCOC(=O)c1cccc(C(=O)Nc2nc3ccc(OC)cc3s2)n1	none
Cc1cc2ccccc2c(=O)n1CC(=O)NCc1ccco1	none
CCN1CC=C2C(C#N)=C(N)C(C#N)(C#N)C(CCc3ccccc3)C2C1 (stereo not given)	Runt-CBFb FRET 108 (no result: Platelet DG rel, RanGTP-Imp inh, Rce1 inh)
CCc1c(C)c2cc(Cl)c(O)c(CN(C)C)c2oc1=O	Runt-CBFb FRET 92.4, RanGTP-Imp inh 39.5, Rce1 inh inconclusive, Runt-SMMHC FRET 91.6
CCCn1nnnc1NCc1cccc(Cl)c1	none (no result: Runt-CBFb FRET, Runt-SMMHC FRET)
COc1ccc(C(=O)Nc2cc(OC)nc(OC)n2)cc1	Platelet DG rel 56
O=C(Nc1ccc(O)c2c(=O)cc(-c3cccc(Cl)c3)oc12)c1ccccc1Cl	none
COC(=O)N/N=C/c1cn(Cc2ccccc2Cl)c2ccccc12	Rce1 inh active
CSc1nsc(N/N=C/c2ccc3c(c2)OCO3)c1C#N	RanGTP-Imp inh 20
Cc1ccc(CNC(=O)c2cc3c(=O)n4ccccc4nc3n(CC3CCCO3)c2=N)cc1 (stereo not given)	Rce1 inh inconclusive, Runt-SMMHC FRET 63
COc1ccc2[nH]cc(/C=C/C(=O)c3ccccc3)c2c1	RanGTP-Imp inh 25
CCc1nc(N=C(N)N)nc2ccccc12	none
COc1ccc(-c2nc3ccc(C(=O)NCC(OC)OC)cc3nc2-c2ccc(OC)c(OC)c2)cc1OC	none (no result: Runt-CBFb FRET, Runt-SMMHC FRET)
CCOC(=O)CCSc1cc(C)c2ccccc2n1	none
COC(=O)C1=C(C)NC2=C(C(=O)CC(C)(C)C2)C1c1ccccn1 (stereo not given)	Runt-CBFb FRET 70.5, Runt-SMMHC FRET 123.0
CCn1c(-c2ccccc2)ccc(C#N)c1=O	RanGTP-Imp inh inconclusive
O=C(Nc1cccc(NC(=O)c2ccccc2Cl)c1)c1ccco1	Platelet DG rel 59.3 (no result: Runt-CBFb FRET, Runt-SMMHC FRET)
COc1cc2c(cc1OC)C1=C(C#N)CN(CC(=O)O)CN1CC2	Platelet DG rel 52
N=c1c(S(=O)(=O)c2ccccc2)cc2c(=O)n3ccccc3nc2n1C1CCCC1	RanGTP-Imp inh 144 (no result: Runt-CBFb FRET, Runt-SMMHC FRET)
